Most compounds without a hit are left out; they make up all but 4.3% or so of the library.
TAAR1 antagonist: human TAAR1 antagonism; CHO RD-HGA16 TAAR1, Fluo-8 calcium fluorescence, antagonist; inhibition, % at 3 µM; actives 1.5% (n = 360,000);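 active = inhibition above a per-plate cutoff, the mean inhibition of test compounds on that plate plus 3 SD, cut at about 49% in these data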;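 note: 0% = DMSO plus EC80 beta-PEA response and 100% = DMSO alone without agonist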
Target sequence (Q96RJ0 whole entry, looked up): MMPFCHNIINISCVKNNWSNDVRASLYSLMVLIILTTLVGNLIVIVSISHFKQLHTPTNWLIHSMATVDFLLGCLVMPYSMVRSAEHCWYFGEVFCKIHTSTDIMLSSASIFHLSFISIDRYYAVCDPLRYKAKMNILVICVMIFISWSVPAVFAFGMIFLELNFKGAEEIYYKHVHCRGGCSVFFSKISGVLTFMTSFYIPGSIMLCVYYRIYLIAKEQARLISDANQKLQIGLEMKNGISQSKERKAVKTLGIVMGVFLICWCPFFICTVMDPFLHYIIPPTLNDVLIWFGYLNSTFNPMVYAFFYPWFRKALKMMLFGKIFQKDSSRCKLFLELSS
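Test system: hTAAR1-expressing CHO RD-HGA16 cells, Gα16-coupled; Probe or stimulus: EC80 β-phenethylamine stimulus; Compound dosing: single nominal final test compound concentration of 3 µM; Timing: 140 s kinetic read after compound, 140 s after agonist; Signal: Fluo-8 calcium-sensitive fluorescence; Measure: % inhibition of agonist calcium response; Controls: DMSO and EC80 PEA controls.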
TAAR1 ag: human TAAR1 agonism. AID 624467. Q96RJ0. actives 0.99% (n = 360,000). activation, % at 3 µM. CHO RD-HGA16 TAAR1, Fluo-8 calcium fluorescence; vehicle wells 0%, saturating PEA agonist 100%;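 active = activation above the mean activation of all test compounds in the run plus 3 SD, cut at about 38% in these data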
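System: CHO RD-HGA16 cells carrying human TAAR1 plus Gα16; Incubation: 17-24 h seeding, 75 min 37 °C dye, 30 min RT; Measured by: Fluo-8 fluorescence, 5 s baseline then 140 s kinetic read; Control set: DMSO and PEA EC100; Replication: single well for each compound.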
CHO parental Ca: signal in parental CHO cells, OX1R antagonist counter-screen; parental CHO-K1, ATP-induced calcium, Fluo-8 fluorescence; inhibition, % at 5.6 µM; actives 0.63% (n = 330,000); AID 463079;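 active = inhibition above that plate's mean sample inhibition plus 3 SD, cut at about 26% in these data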;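 note: 0% = ATP-challenged DMSO wells and 100% = DMSO wells without ATP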
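test system = CHO parental line | reagent = ATP stimulus | measured by = intracellular calcium via Fluo-8 no-wash fluorescent dye | control set = ATP and no-ATP DMSO wells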
OX1R antag-1: antagonists of human orexin 1 receptor; CHO/OX1R cells, Fluo-8 calcium fluorescence, orexin A; inhibition, % at 5 µM; actives 0.43% (n = 330,000); AID 434989;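 active = inhibition above its plate's threshold, mean inhibition of all tested compounds on the plate plus 3 SD, cut at about 37% in these data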;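 note: 0% = orexin A challenge wells and 100% = SB-334867-A antagonist wells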
GalR3 antagonist: human GalR3 antagonism | actives 0.44% (n = 360,000) | O60755 | inhibition, % at 3 µM | HEK293 GalR3-CNG cAMP membrane potential fluorescence; galR3 body fused to GalR1 C-terminus;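 active = inhibition above the screen-wide average plus 3 SD, cut at about 13% in these data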;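 note: forskolin and galanin both at EC90 stimulate the cells; cAMP rise reported by CNG channel membrane potential dye signal; 0% = forskolin plus galanin with DMSO and 100% = forskolin alone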
Target sequence (O60755 1-299 limits assumed): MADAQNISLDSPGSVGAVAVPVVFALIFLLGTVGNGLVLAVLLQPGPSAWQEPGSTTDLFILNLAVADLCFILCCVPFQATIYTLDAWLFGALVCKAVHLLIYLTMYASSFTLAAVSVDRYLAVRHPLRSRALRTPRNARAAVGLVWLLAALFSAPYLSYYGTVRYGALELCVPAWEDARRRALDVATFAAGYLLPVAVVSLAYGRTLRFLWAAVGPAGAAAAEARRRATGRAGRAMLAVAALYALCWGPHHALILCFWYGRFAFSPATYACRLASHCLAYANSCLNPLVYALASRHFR
OX1R antag-2: OX1R (human) antagonism; inhibition, % at 6.6 µM; AID 485270; actives 1.8% (n = 330,000); OX1R-expressing cells, FRET antagonist read-out; in the data active = inhibition mostly above about 38%, no sharp cut-off; inactive = mostly below about 40%;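 note: 0% = agonist challenge alone and 100% = reference antagonist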
TAAR1 nonsel count: nonselective antagonism, TAAR1 counter-screen; actives 77% (n = 2,400); inhibition, % at 3 µM; AID 651780; shares compounds with TAAR1 antagonist; counterscreen cell line, calcium fluorescence, antagonist mode; in the data active = inhibition above about 22%;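 note: CHO-Ga16 host cells stimulated with ATP at an EC80 level; 0% = agonist EC80 plus vehicle and 100% = vehicle without agonist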
TAAR1 ant conf: human TAAR1 antagonism, confirmed; shares compounds with TAAR1 antagonist; TAAR1-expressing cells, fluorescence antagonist read-out; inhibition, % at 3 µM; actives 40% (n = 2,400); AID 651785; in the data active = inhibition above about 49%;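 note: CHO-Ga16 host cells challenged with agonist PEA near its EC80; 0% = agonist at EC80 plus vehicle and 100% = vehicle with no agonist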
Ga16 ag counter: nonselective Ga16 agonism, counter-screen | shares compounds with TAAR1 antagonist | Ga16-expressing cells, calcium fluorescence, agonist counterscreen | activation, % at 3 µM | actives 18% (n = 2,400) | AID 651953; in the data active = activation above about 12%;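 note: 0% = vehicle wells and 100% = saturating stimulus response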
TAAR1 ag counter: counter-screen for human TAAR1 antagonists: TAAR1 agonists. shares compounds with TAAR1 antagonist. hTAAR1 cell line, fluorescence activation, agonist mode. activation, % at 3 µM. actives 2% (n = 2,400). AID 651955; in the data active = activation above about 37%;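 note: CHO cells stably expressing TAAR1 with calcium dye readout; 0% = DMSO vehicle and 100% = full agonist response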
Starred values were filed as active, the others as inactive; x = no result given.

SMILES	TAAR1 antagonist	TAAR1 ag	CHO parental Ca	OX1R antag-1	GalR3 antagonist	OX1R antag-2	TAAR1 nonsel count	TAAR1 ant conf	Ga16 ag counter	TAAR1 ag counter
Cc1ccccc1NC(=O)N(C)[C@H]1C[C@H]2c3[nH]c4c(-c5ccccc5)cccc4c3CCN2C(=O)[C@H]1[C@H](C)O	56.7*	15.8	x	x	-7.7	x	29.0*	34.5	5.9	4.3
CCn1c(=NC(=O)c2cccc(N3C(=O)CCC3=O)c2)sc2c(C)ccc(OC)c21	60.5*	11.9	-19.1	-17.2	2.0	16.5	30.5*	47.1	6.5	5.6
c1ccc(CCNc2nc(-c3ccncc3)nc3ccccc23)cc1	66.7*	2.5	-28.8	-25.3	-7.0	7.9	26.6*	41.1	7.9	4.3
COc1cc(/C=N/NC(=O)c2cc(-c3ccccc3OC(C)C)nc3ccccc23)ccc1O	57.3*	7.7	-20.1	-19.2	6.0	14.7	13.4	42.2	9.4	12.8
CC(NC(=O)COC(=O)c1ccccc1O)c1ccccc1 (configuration not stated)	-1.7	0.9	x	x	0.3	x	x	x	x	x
O=C(Cc1cn(Cc2ccccc2)c2ccccc12)Nc1ccc(Nc2cccnc2)cc1	18.6	0.0	x	x	3.4	x	x	x	x	x
COc1cc2c(cc1OC)CN(C(=O)Nc1ccccc1)CC2	-4.2	-1.2	9.4	-11.9	-4.5	11.6	x	x	x	x
O=C(Cn1cccc1C(=O)c1ccccc1)NCCCc1ccccc1	1.4	-2.0	-5.6	-2.3	-5.1	17.4	x	x	x	x
O=C(CCC(=O)c1cccs1)NCCc1ccc(F)cc1	66.4*	32.2	-10.9	-14.2	-2.0	9.8	9.3	80.2*	0.8	53.7*
CC(C)N1CCC1(C)C(=O)Nc1ccccc1OC(F)F (configuration not stated)	-28.1	-1.8	x	x	-7.7	x	x	x	x	x
CC(C)CC1NC(=O)C(CC(C)C)N(CO)C1=O (configuration not stated)	0.2	-0.4	x	x	-6.2	x	x	x	x	x
COc1ccccc1N1CCN(C(=O)c2ccc(-c3nc4ccccc4s3)o2)CC1	54.3*	1.5	-29.3	-14.6	-7.0	10.4	22.0*	35.1	3.3	-1.2
COc1ccc(NC(=O)C2(C)CCN2C(=O)c2ccccc2CCc2ccccc2)cc1OC (configuration not stated)	64.8*	5.1	x	x	-2.4	x	18.4	42.6	5.6	15.6
CC1CCC2C(C1)OS(=O)(=O)NC2(C)C (configuration not stated)	x	x	-1.8	-5.5	x	13.4	x	x	x	x
Cn1cncc1C#Cc1c(-c2ccc(S(C)(=O)=O)cc2)sc2ccccc12	60.8*	10.9	-7.8	18.5	-5.7	2.7	32.5*	35.2	6.2	0.9
Cc1ccc(NC(=O)CCCc2nc3ccccc3c(=O)[nH]2)c(Cl)c1	14.1	0.3	-6.0	-20.6	-4.0	5.2	x	x	x	x
CCN1C(c2ccccc2)C(C)C(=O)C(C)C1c1ccccc1 (configuration not stated)	52.2*	-0.5	1.7	-17.4	-2.2	8.1	12.9	-6.1	-1.3	-4.8
Cc1ccc(NC(=O)CN(Cc2ccco2)Cc2ccccc2O)cc1C	51.7*	2.6	-15.3	-22.5	1.7	30.9	23.6*	44.8	4.8	7.1
CCOC(=O)c1c(C)[nH]c(C(=O)COC(=O)C2(C)CC2(Cl)Cl)c1C (configuration not stated)	70.7*	15.1	-18.6	-4.8	-2.8	4.5	45.2*	73.7*	10.7	14.3
Nc1[nH]c(C(=O)c2ccccc2)c(-c2ccc(Cl)cc2F)c1C(=O)NCCc1c[nH]c2ccccc12	9.6	2.8	x	x	-6.9	x	x	x	x	x
CCCCCCCC[n+]1cccc(C(=O)N(CC)CC)c1	9.9	7.2	-3.5	9.3	-2.3	7.0	x	x	x	x
COc1ccc([C@H]2CC(=O)C=C(c3ccc(OC(F)(F)F)cc3)C2)cc1	24.3	2.8	-21.3	-16.4	-6.4	4.6	x	x	x	x
COc1ccccc1N1CCN(C(=O)c2cccc(S(=O)(=O)N3c4ccccc4CC3C)c2)CC1 (configuration not stated)	74.8*	11.4	x	x	-6.4	x	38.9*	49.9*	9.5	9.6
CCc1ccc(S(=O)(=O)c2nnn3c2nc(N2CCOCC2)c2ccccc23)cc1	-10.4	3.8	-10.6	-25.8	-7.7	2.0	x	x	x	x
C[C@@H]1CN([C@H](C)CO)S(=O)(=O)c2ccc(C#Cc3ccccc3F)cc2O[C@H]1CN(C)C(=O)c1ccc2c(c1)OCO2	73.0*	34.1	x	x	-7.2	x	34.0*	59.1*	12.1*	17.1
SMILES	TAAR1 antagonist	TAAR1 ag	CHO parental Ca	OX1R antag-1	GalR3 antagonist	OX1R antag-2	TAAR1 nonsel count	TAAR1 ant conf	Ga16 ag counter	TAAR1 ag counter
CC(C)(C)NC(=O)CSc1nc2ccc(NC(=O)CSc3nnnn3Cc3ccccc3)cc2s1	49.0*	14.6	37.3*	41.6	-4.5	66.4	35.8*	26.4	9.8	5.0
CCOc1ccccc1C(=O)NCC(=O)NCC(c1ccco1)N1CCCCC1 (configuration not stated)	-42.0	1.2	-26.7	-30.5	-2.6	20.0	x	x	x	x
CC(C)c1ccc(CN(C(=O)c2cccs2)C2CCS(=O)(=O)C2)cc1 (configuration not stated)	3.8	-2.8	-13.4	-7.9	-10.5	10.4	x	x	x	x
CCOc1cc(/C=N/NC(=O)c2cc(-c3cccc(OC)c3)nc3ccccc23)ccc1O	75.9*	8.0	-28.7	-2.1	-2.8	23.0	13.6	46.2	8.3	7.6
CN(CC(=O)Nc1cccc(F)c1)C(=O)c1ccccc1CCc1ccccc1	30.3	3.5	-9.7	-26.2	-1.1	29.5	x	x	x	x
CCN(CC)S(=O)(=O)c1ccc(N2CCOCC2)c(NC(=O)c2cc(-c3ccccn3)nc3ccccc23)c1	71.3*	18.0	x	x	1.0	x	27.2*	52.1*	8.3	10.9
CCOc1ccc(S(=O)(=O)Nc2ccc(C(=O)N3CCCC3)cc2)cc1C(N)=O	-30.7	2.9	-5.4	-28.2	-1.4	8.2	x	x	x	x
O=C1c2ccccc2C(=O)c2c1cccc2N1CCCC1	-28.9	-0.4	-15.4	-16.9	-2.8	27.0	x	x	x	x
COCCn1cnc2c(c1=O)c1nc3ccccc3nc1n2/N=C/c1cccc(OC)c1	53.4*	19.6	-14.4	-19.6	-4.5	20.8	26.7*	44.5	6.8	6.3
Cc1cccc(C)c1-n1nnnc1C1(C)CCC(=O)N1CCc1ccc(O)cc1 (configuration not stated)	16.6	2.9	x	x	-5.9	x	x	x	x	x
